ChEMBL document CHEMBL1833822, “Efficient synthesis of apricoxib, CS-706, a selective cyclooxygenase-2 inhibitor, and evaluation of inhibition of prostaglandin E2 production in inflammatory breast cancer cells” (2011)

How the values were obtained:
Assay type in all cases: functional
[1] = Inhibition of sodium arachidonate-induced PGE2 production in human SUM190 cells assessed as PGE2 level per 1000 cells at 1 uM preincubated for 2 hrs before sodium arachidonate challenge measured after 2 hrs by competitive EIA (reference value: 6.43 +/- 1.87 pg/mL)
Method in brief: (§1)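 Cells seeded in triplicate, grown at 37°C, 5% CO2 to 80% confluence, washed with PBS, then given fresh medium with inhibitor (0.1, 1, 10 μM) or DMSO vehicle. After 2 h preincubation at 37°C, sodium arachidonate was added to 10 μM final for 2 h more. Supernatant PGE2 was measured by competitive EIA and normalized to trypsinized cell count (pg/mL/1000 cells). Three runs, mean ± SD.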

[2] = tested on: SUM149PT; test: Inhibition of sodium arachidonate-induced PGE2 production in human SUM149 cells assessed as PGE2 level per 1000 cells at 1 uM preincubated for 2 hrs before sodium arachidonate challenge measured after 2 hrs by competitive EIA (reference value: 3.15 +/- 0.19 pg/mL); method in brief: as §1
[3] = tested on: SUM149PT; test: Inhibition of sodium arachidonate-induced PGE2 production in human SUM149 cells at 100 nM preincubated for 2 hrs before sodium arachidonate challenge measured after 2 hrs by competitive EIA; method in brief: as §1
[4] = tested on: SUM149PT; test: Inhibition of sodium arachidonate-induced PGE2 production in human SUM149 cells assessed as PGE2 level per 1000 cells at 10 uM preincubated for 2 hrs before sodium arachidonate challenge measured after 2 hrs by competitive EIA (reference value: 3.15 +/- 0.19 pg/mL); method in brief: as §1
[5] = tested on: SUM149PT; test: Inhibition of sodium arachidonate-induced PGE2 production in human SUM149 cells at 1 uM preincubated for 2 hrs before sodium arachidonate challenge measured after 2 hrs by competitive EIA; method in brief: as §1
[6] = Inhibition of sodium arachidonate-induced PGE2 production in human SUM190 cells assessed as PGE2 level per 1000 cells at 10 uM preincubated for 2 hrs before sodium arachidonate challenge measured after 2 hrs by competitive EIA (reference value: 6.43 +/- 1.87 pg/mL); method in brief: as §1
[7] = tested on: SUM149PT; test: Inhibition of sodium arachidonate-induced PGE2 production in human SUM149 cells assessed as PGE2 level per 1000 cells at 0.1 uM preincubated for 2 hrs before sodium arachidonate challenge measured after 2 hrs by competitive EIA (reference value: 3.15 +/- 0.19 pg/mL); method in brief: as §1
[8] = tested on: SUM149PT; test: Inhibition of sodium arachidonate-induced PGE2 production in human SUM149 cells at 10 uM preincubated for 2 hrs before sodium arachidonate challenge measured after 2 hrs by competitive EIA; method in brief: as §1
[9] = Inhibition of sodium arachidonate-induced PGE2 production in human SUM190 cells assessed as PGE2 level per 1000 cells at 0.1 uM preincubated for 2 hrs before sodium arachidonate challenge measured after 2 hrs by competitive EIA (reference value: 6.43 +/- 1.87 pg/mL); method in brief: as §1

`CCOc1ccc(-c2cc(C)cn2-c2ccc(S(N)(=O)=O)cc2)cc1` [APRICOXIB] showed an Activity [1] of 0.5 pg/mL, an Activity [2] of 0.28 pg/mL and an inhibition at 0.1 µM [3] of 70%. The Activity [4] was 0.11 pg/mL, the inhibition at 1 µM [5] was 91% and the Activity [6] was 0.22 pg/mL. It also gave an Activity [7] of 0.97 pg/mL, an inhibition at 10 µM [8] of 97% and an Activity [9] of 2.1 pg/mL.
`Cc1ccc(-c2cc(C(F)(F)F)nn2-c2ccc(S(N)(=O)=O)cc2)cc1` [CELECOXIB] showed an Activity [1] of 0.81 pg/mL, an Activity [2] of 0.43 pg/mL and an Activity [4] of 0.13 pg/mL. For the same compound, the Activity [6] was 0.18 pg/mL, the Activity [7] was 1.19 pg/mL and the Activity [9] was 2.87 pg/mL.
